How the values were obtained:
[1] = Michaelis constant (Km), determined by Ficin hydrolysis at pH 6, 25 degrees Centigrade; format: ADME; details: buffer
Method in brief: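 Ficin stock suspension diluted in 0.03 M NaCl-0.01 M EDTA buffer pH 6, activated ~2 h by saturation with 4-thiocresol, then diluted again in the same buffer. Ester hydrolysis followed spectrophotometrically at 25 °C, pH 6, in 3.3% acetonitrile-buffer. Initial rates taken at ≥8 substrate concentrations per ester. Km from least-squares fit of a Lineweaver-Burk plot.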

[2] = The compound was tested for optimum wavelength (λmax)
[3] = The compound was tested and spectral absorbance change (Δε) was evaluated
[4] = The compound was tested and optimum wavelength (λmax) was evaluated

Structure (SMILES)	Log 1/Km [1]	other results
CC(C)(C)c1cccc(OC(=O)CNC(=O)c2ccccc2)c1	5.14	
O=C(CNC(=O)c1ccccc1)Oc1cccc([N+](=O)[O-])c1	4.36	
N#Cc1ccc(OC(=O)CNC(=O)c2ccccc2)cc1	4.27	
COc1ccc(OC(=O)CNC(=O)c2ccccc2)cc1	3.82	
O=C(CNC(=O)c1ccccc1)Oc1ccc(Br)cc1	4.13	λmax [2]: 280 nm; Δε [3]: 1090 M⁻¹ cm⁻¹
Cc1cc(C)cc(OC(=O)CNC(=O)c2ccccc2)c1	4.54	
NC(=O)c1cccc(OC(=O)CNC(=O)c2ccccc2)c1	3.99	
CC(C)c1ccc(OC(=O)CNC(=O)c2ccccc2)cc1	4.33	Δε [3]: 1300 M⁻¹ cm⁻¹; λmax [4]: 275 nm
O=C(CNC(=O)c1ccccc1)Oc1ccc(Cl)cc1	3.91	
O=C(CNC(=O)c1ccccc1)Oc1cc([N+](=O)[O-])cc([N+](=O)[O-])c1	4.69	
O=C(CNC(=O)c1ccccc1)Oc1ccccc1	3.9	
O=C(CNC(=O)c1ccccc1)Oc1ccc(F)cc1	3.53	
CC(=O)c1cccc(OC(=O)CNC(=O)c2ccccc2)c1	4.11	Δε [3]: 1860 M⁻¹ cm⁻¹; λmax [4]: 310 nm
COc1cc(OC)cc(OC(=O)CNC(=O)c2ccccc2)c1	4.52	
Cc1ccc(OC(=O)CNC(=O)c2ccccc2)cc1	3.82	
O=C(CNC(=O)c1ccccc1)Oc1cccc(C(F)(F)F)c1	4.85	
O=C(CNC(=O)c1ccccc1)Oc1ccc([N+](=O)[O-])cc1	4.5	
COc1cccc(OC(=O)CNC(=O)c2ccccc2)c1	4.09	Δε [3]: 886 M⁻¹ cm⁻¹; λmax [4]: 280 nm
Cc1cccc(OC(=O)CNC(=O)c2ccccc2)c1	4.17	
CCc1cc(C)cc(OC(=O)CNC(=O)c2ccccc2)c1	4.79	
CC(=O)Nc1cccc(OC(=O)CNC(=O)c2ccccc2)c1	3.74	
N#Cc1cccc(OC(=O)CNC(=O)c2ccccc2)c1	4.15	
O=C(CNC(=O)c1ccccc1)Oc1cccc(I)c1	4.64	
NC(=O)c1ccc(OC(=O)CNC(=O)c2ccccc2)cc1	4.17	
O=C(CNC(=O)c1ccccc1)Oc1cccc(Cl)c1	4.43	
CC(=O)c1ccc(OC(=O)CNC(=O)c2ccccc2)cc1	4.3	
O=C(CNC(=O)c1ccccc1)Oc1cc(Cl)cc(Cl)c1	4.98	
Nc1cccc(OC(=O)CNC(=O)c2ccccc2)c1	3.72	
O=C(CNC(=O)c1ccccc1)Oc1cccc(Br)c1	4.75	
O=C(CNC(=O)c1ccccc1)Oc1cccc(F)c1	3.81	
